ChEMBL document CHEMBL4152256, “Structure-activity relationship of new antimalarial 1-aryl-3-susbtituted propanol derivatives: Synthesis, preliminary toxicity profiling, parasite life cycle stage studies, target exploration, and targeted delivery” (Eur J Med Chem, 2018)

Legend:
Plasmodium falciparum = experiment: Antiplasmodial activity against chloroquine-sensitive Plasmodium falciparum 3D7 by [3H]-hypoxanthine incorporation assay; type: functional, organism-based; details: Plasmodium falciparum, 3D7
Method in brief: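 Blood-stage P. falciparum 3D7 and FCR-3 were tested by a modified [3H]-hypoxanthine incorporation assay. Chloroquine was the reference in all runs.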

[1] = Cytotoxicity against human HepG2A16 cells by MTT assay; type: cell-based; details: HepG2A16 cells
Method in brief: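 MTT viability assay on HepG2-A16 cells, giving CC50 values.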

[2] = Selectivity index, ratio of CC50 for human HepG2A16 cells by MTT assay to IC50 for multidrug-resistant Plasmodium falciparum FCR-3; type: toxicity; details: HepG2A16 cells, read-out: Ratio CC50/IC50
Method in brief: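 HepG2-A16 human hepatoma cells were tested by MTT viability assay to give CC50. Blood-stage activity was measured against the multidrug-resistant P. falciparum FCR-3 strain by [3H]-hypoxanthine incorporation to give IC50. SI = CC50 HepG2 / FCR-3 IC50.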

[3] = Genotoxicity in Salmonella typhimurium TA1535 harboring pSK1002 assessed as survival at 0.125 mg/ml in absence of Sprague-Dawley rat liver S9 fraction after by SOS/umu assay relative to control; type: toxicity, organism-based; details: salmonella enterica subsp. enterica serovar typhimurium, read-out: Survival
[4] = Genotoxicity in Salmonella typhimurium TA1535 harboring pSK1002 assessed as umu gene induction at 0.125 mg/ml in absence of Sprague-Dawley rat liver S9 fraction after by SOS/umu assay relative to control; type: toxicity, organism-based; details: salmonella enterica subsp. enterica serovar typhimurium, read-out: FC
[5] = Genotoxicity in Salmonella typhimurium TA1535 harboring pSK1002 assessed as survival at 0.125 mg/ml in presence of Sprague-Dawley rat liver S9 fraction after by SOS/umu assay relative to control; type: toxicity, organism-based; details: salmonella enterica subsp. enterica serovar typhimurium, read-out: Survival
[6] = Genotoxicity in Salmonella typhimurium TA1535 harboring pSK1002 assessed as umu gene induction at 0.125 mg/ml in presence of Sprague-Dawley rat liver S9 fraction after by SOS/umu assay relative to control; type: toxicity, organism-based; details: salmonella enterica subsp. enterica serovar typhimurium, read-out: FC
[7] = Genotoxicity in Salmonella typhimurium TA1535 harboring pSK1002 assessed as survival at 0.063 mg/ml in absence of Sprague-Dawley rat liver S9 fraction after by SOS/umu assay relative to control; type: toxicity, organism-based; details: salmonella enterica subsp. enterica serovar typhimurium, read-out: Survival
[8] = Genotoxicity in Salmonella typhimurium TA1535 harboring pSK1002 assessed as umu gene induction at 0.063 mg/ml in absence of Sprague-Dawley rat liver S9 fraction after by SOS/umu assay relative to control; type: toxicity, organism-based; details: salmonella enterica subsp. enterica serovar typhimurium, read-out: FC
[9] = Genotoxicity in Salmonella typhimurium TA1535 harboring pSK1002 assessed as survival at 0.063 mg/ml in presence of Sprague-Dawley rat liver S9 fraction after by SOS/umu assay relative to control; type: toxicity, organism-based; details: salmonella enterica subsp. enterica serovar typhimurium, read-out: Survival
[10] = Genotoxicity in Salmonella typhimurium TA1535 harboring pSK1002 assessed as umu gene induction at 0.063 mg/ml in presence of Sprague-Dawley rat liver S9 fraction after by SOS/umu assay relative to control; type: toxicity, organism-based; details: salmonella enterica subsp. enterica serovar typhimurium, read-out: FC
[11] = Genotoxicity in Salmonella typhimurium TA1535 harboring pSK1002 assessed as survival at 0.031 mg/ml in absence of Sprague-Dawley rat liver S9 fraction after by SOS/umu assay relative to control; type: toxicity, organism-based; details: salmonella enterica subsp. enterica serovar typhimurium, read-out: Survival
[12] = Genotoxicity in Salmonella typhimurium TA1535 harboring pSK1002 assessed as umu gene induction at 0.031 mg/ml in absence of Sprague-Dawley rat liver S9 fraction after by SOS/umu assay relative to control; type: toxicity, organism-based; details: salmonella enterica subsp. enterica serovar typhimurium, read-out: FC
[13] = Genotoxicity in Salmonella typhimurium TA1535 harboring pSK1002 assessed as survival at 0.031 mg/ml in presence of Sprague-Dawley rat liver S9 fraction after by SOS/umu assay relative to control; type: toxicity, organism-based; details: salmonella enterica subsp. enterica serovar typhimurium, read-out: Survival
[14] = Genotoxicity in Salmonella typhimurium TA1535 harboring pSK1002 assessed as umu gene induction at 0.031 mg/ml in presence of Sprague-Dawley rat liver S9 fraction after by SOS/umu assay relative to control; type: toxicity, organism-based; details: salmonella enterica subsp. enterica serovar typhimurium, read-out: FC
[15] = Genotoxicity in Salmonella typhimurium TA1535 harboring pSK1002 assessed as survival at 0.016 mg/ml in absence of Sprague-Dawley rat liver S9 fraction after by SOS/umu assay relative to control; type: toxicity, organism-based; details: salmonella enterica subsp. enterica serovar typhimurium, read-out: Survival
[16] = Genotoxicity in Salmonella typhimurium TA1535 harboring pSK1002 assessed as umu gene induction at 0.016 mg/ml in absence of Sprague-Dawley rat liver S9 fraction after by SOS/umu assay relative to control; type: toxicity, organism-based; details: salmonella enterica subsp. enterica serovar typhimurium, read-out: FC
[17] = Genotoxicity in Salmonella typhimurium TA1535 harboring pSK1002 assessed as survival at 0.016 mg/ml in presence of Sprague-Dawley rat liver S9 fraction after by SOS/umu assay relative to control; type: toxicity, organism-based; details: salmonella enterica subsp. enterica serovar typhimurium, read-out: Survival
[18] = Genotoxicity in Salmonella typhimurium TA1535 harboring pSK1002 assessed as umu gene induction at 0.016 mg/ml in presence of Sprague-Dawley rat liver S9 fraction after by SOS/umu assay relative to control; type: toxicity, organism-based; details: salmonella enterica subsp. enterica serovar typhimurium, read-out: FC
[19] = Genotoxicity in Salmonella typhimurium TA1535 harboring pSK1002 assessed as survival at 0.008 mg/ml in absence of Sprague-Dawley rat liver S9 fraction after by SOS/umu assay relative to control; type: toxicity, organism-based; details: salmonella enterica subsp. enterica serovar typhimurium, read-out: Survival
[20] = Genotoxicity in Salmonella typhimurium TA1535 harboring pSK1002 assessed as umu gene induction at 0.008 mg/ml in absence of Sprague-Dawley rat liver S9 fraction after by SOS/umu assay relative to control; type: toxicity, organism-based; details: salmonella enterica subsp. enterica serovar typhimurium, read-out: FC
[21] = Genotoxicity in Salmonella typhimurium TA1535 harboring pSK1002 assessed as survival at 0.008 mg/ml in presence of Sprague-Dawley rat liver S9 fraction after by SOS/umu assay relative to control; type: toxicity, organism-based; details: salmonella enterica subsp. enterica serovar typhimurium, read-out: Survival
[22] = Genotoxicity in Salmonella typhimurium TA1535 harboring pSK1002 assessed as survival at 0.004 mg/ml in absence of Sprague-Dawley rat liver S9 fraction after by SOS/umu assay relative to control; type: toxicity, organism-based; details: salmonella enterica subsp. enterica serovar typhimurium, read-out: Survival
[23] = Genotoxicity in Salmonella typhimurium TA1535 harboring pSK1002 assessed as umu gene induction at 0.004 mg/ml in absence of Sprague-Dawley rat liver S9 fraction after by SOS/umu assay relative to control; type: toxicity, organism-based; details: salmonella enterica subsp. enterica serovar typhimurium, read-out: FC
[24] = Genotoxicity in Salmonella typhimurium TA1535 harboring pSK1002 assessed as survival at 0.004 mg/ml in presence of Sprague-Dawley rat liver S9 fraction after by SOS/umu assay relative to control; type: toxicity, organism-based; details: salmonella enterica subsp. enterica serovar typhimurium, read-out: Survival
[25] = Genotoxicity in Salmonella typhimurium TA1535 harboring pSK1002 assessed as umu gene induction at 0.004 mg/ml in presence of Sprague-Dawley rat liver S9 fraction after by SOS/umu assay relative to control; type: toxicity, organism-based; details: salmonella enterica subsp. enterica serovar typhimurium, read-out: FC
[26] = Genotoxicity in Salmonella typhimurium TA1535 harboring pSK1002 assessed as umu gene induction at 0.001 mg/ml in absence of Sprague-Dawley rat liver S9 fraction after by SOS/umu assay relative to control; type: toxicity, organism-based; details: salmonella enterica subsp. enterica serovar typhimurium, read-out: FC
[27] = Genotoxicity in Salmonella typhimurium TA1535 harboring pSK1002 assessed as survival at 0.001 mg/ml in presence of Sprague-Dawley rat liver S9 fraction after by SOS/umu assay relative to control; type: toxicity, organism-based; details: salmonella enterica subsp. enterica serovar typhimurium, read-out: Survival
[28] = Genotoxicity in Salmonella typhimurium TA1535 harboring pSK1002 assessed as umu gene induction at 0.001 mg/ml in presence of Sprague-Dawley rat liver S9 fraction after by SOS/umu assay relative to control; type: toxicity, organism-based; details: salmonella enterica subsp. enterica serovar typhimurium, read-out: FC

Compound	IC50 (Plasmodium falciparum)	CC50 [1]	selectivity ratio [2]	viability at 0.125 mg/ml [3]	fold induction at 0.125 mg/ml [4]	viability at 0.125 mg/ml [5]	fold induction at 0.125 mg/ml [6]	viability at 0.063 mg/ml [7]	fold induction at 0.063 mg/ml [8]	viability at 0.063 mg/ml [9]	fold induction at 0.063 mg/ml [10]	viability at 0.031 mg/ml [11]	fold induction at 0.031 mg/ml [12]	viability at 0.031 mg/ml [13]	fold induction at 0.031 mg/ml [14]	viability at 0.016 mg/ml [15]	fold induction at 0.016 mg/ml [16]	viability at 0.016 mg/ml [17]	fold induction at 0.016 mg/ml [18]	viability at 0.008 mg/ml [19]	other results
OC(CCN1CCN(c2ccc(F)cc2)CC1)c1ccc(F)c2ccccc12 (stereo not given)	0.43 µM	29.4 µM	7	56.2%	0.7	59.6%	0.7	118%	0.5	112%	0.5	87%	0.7	140%	0.5	85.4%	0.7	72.4%	0.9	122%	fold induction at 0.008 mg/ml [20]: 0.5; viability at 0.008 mg/ml [21]: 98.7%; viability at 0.004 mg/ml [22]: 87.9%; fold induction at 0.004 mg/ml [23]: 0.8; viability at 0.004 mg/ml [24]: 95.6%; fold induction at 0.004 mg/ml [25]: 0.8; fold induction at 0.001 mg/ml [26]: 0.7; viability at 0.001 mg/ml [27]: 101%; fold induction at 0.001 mg/ml [28]: 0.9
COc1ccccc1N1CCN(CCC(O)c2ccc(F)c3ccccc23)CC1 (stereo not given)	0.07 µM	30.4 µM	138	55.9%	0.9	84.4%	0.7	61.5%	0.9	88.4%	0.7	58.4%	1.3	129%	0.6	63%	1.3	92.4%	1	67.1%	fold induction at 0.008 mg/ml [20]: 1.3; viability at 0.008 mg/ml [21]: 99.1%; viability at 0.004 mg/ml [22]: 66.5%; fold induction at 0.004 mg/ml [23]: 1.1; viability at 0.004 mg/ml [24]: 102%; fold induction at 0.004 mg/ml [25]: 0.8; fold induction at 0.001 mg/ml [26]: 1.3; viability at 0.001 mg/ml [27]: 112%; fold induction at 0.001 mg/ml [28]: 0.9
OC(CCN1CCN(c2ccccc2C(F)(F)F)CC1)c1ccc(F)cc1 (stereo not given)	1.01 µM	1.35 µM	1	25.4%	1.2	21.3%	1.9	28.6%	1.3	89%	0.8	95.5%	0.8	86.7%	1	99.8%	0.8	87.9%	0.9	98.3%	fold induction at 0.008 mg/ml [20]: 0.8; viability at 0.008 mg/ml [21]: 96.1%; viability at 0.004 mg/ml [22]: 107%; fold induction at 0.004 mg/ml [23]: 0.9; viability at 0.004 mg/ml [24]: 92.9%; fold induction at 0.004 mg/ml [25]: 1.1; fold induction at 0.001 mg/ml [26]: 0.9; viability at 0.001 mg/ml [27]: 84.6%; fold induction at 0.001 mg/ml [28]: 1.1
OC(CCN1CC=C(c2ccc(F)cc2)CC1)c1ccc2c(c1)OCO2 (stereo not given)	17.4 µM	165 µM	97	116%	0.8	99.6%	1	96.6%	0.9	105%	0.9	113%	0.8	137%	0.7	92.5%	0.9	92%	1	128%	fold induction at 0.008 mg/ml [20]: 0.7; viability at 0.008 mg/ml [21]: 96%; viability at 0.004 mg/ml [22]: 114%; fold induction at 0.004 mg/ml [23]: 0.8; viability at 0.004 mg/ml [24]: 105%; fold induction at 0.004 mg/ml [25]: 0.9; fold induction at 0.001 mg/ml [26]: 0.5; viability at 0.001 mg/ml [27]: 111%; fold induction at 0.001 mg/ml [28]: 0.7
Nc1ccc(N2CCC(NCCC(O)c3ccc(F)c4ccccc34)CC2)c(C(F)(F)F)c1 (stereo not given)	0.14 µM	11 µM	137	32.4%	0.4	107%	0.1	27.7%	0.6	55.7%	0.4	31.5%	0.7	39.1%	1	28.3%	0.8	32.4%	1.4	27.7%	fold induction at 0.008 mg/ml [20]: 1; viability at 0.008 mg/ml [21]: 104%; viability at 0.004 mg/ml [22]: 38.7%; fold induction at 0.004 mg/ml [23]: 0.8; viability at 0.004 mg/ml [24]: 116%; fold induction at 0.004 mg/ml [25]: 1.1; fold induction at 0.001 mg/ml [26]: 1.1; viability at 0.001 mg/ml [27]: 119%; fold induction at 0.001 mg/ml [28]: 0.6
